Sampled rows, rich in hits. Any-hit rate of the full collection: about 1.6%.
JMJD2C inh: inhibitors of GASC-1 histone demethylase, primary screen, biochemical, fluorescence, DELFIA europium; hit rate 0.069% among 330,000; Lysine-specific demethylase 4C (Homo sapiens), Q9H3R0; GST-JMJD2C(1-420) H3K9me3 demethylation; AID 2099, 2009; inhibition, % at 2.35 µM;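 active = more than half of a compound's replicate wells show inhibition beyond 50%, single wells judged on their own value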;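 also: signal counts dimethyl H3K9 product captured on neutravidin plate; 0% = median of DMSO wells and 100% = 0.3 times that DMSO median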
DSG3 Ab inh: inhibitors of pemphigus antibody binding to DSG3, primary screen, biochemical, bead-based, flow cytometry, scFv-GFP. DSG3-coupled beads, scFv-anti-DSG3-GFP binding; active compounds read low. binding (percent of control), % at 10 µM. hit rate 0.48% among 310,000. AID 588358, 2011;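 active = binding more than 3 SD below its plate's average and above zero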;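 also: hits lower antibody fragment binding to DSG3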
LANA-H2B inh: blockers of LANA interaction with H2A/H2B – biochemical, FP readout, HTS, primary screen. Protein LANA1 (Human herpesvirus 8 type P (isolate GK18)), Q9QR71. cell-free LANA-H2A/H2B peptide, fluorescence polarization. inhibition, % (test concentration not listed). hit rate 0.6% among 320,000. AID 2629, 2010; in the data active = inhibition mostly above about 10%, no sharp cut-off; inactive = mostly below about 6.7%
Target sequence (Q9QR71 whole entry, looked up): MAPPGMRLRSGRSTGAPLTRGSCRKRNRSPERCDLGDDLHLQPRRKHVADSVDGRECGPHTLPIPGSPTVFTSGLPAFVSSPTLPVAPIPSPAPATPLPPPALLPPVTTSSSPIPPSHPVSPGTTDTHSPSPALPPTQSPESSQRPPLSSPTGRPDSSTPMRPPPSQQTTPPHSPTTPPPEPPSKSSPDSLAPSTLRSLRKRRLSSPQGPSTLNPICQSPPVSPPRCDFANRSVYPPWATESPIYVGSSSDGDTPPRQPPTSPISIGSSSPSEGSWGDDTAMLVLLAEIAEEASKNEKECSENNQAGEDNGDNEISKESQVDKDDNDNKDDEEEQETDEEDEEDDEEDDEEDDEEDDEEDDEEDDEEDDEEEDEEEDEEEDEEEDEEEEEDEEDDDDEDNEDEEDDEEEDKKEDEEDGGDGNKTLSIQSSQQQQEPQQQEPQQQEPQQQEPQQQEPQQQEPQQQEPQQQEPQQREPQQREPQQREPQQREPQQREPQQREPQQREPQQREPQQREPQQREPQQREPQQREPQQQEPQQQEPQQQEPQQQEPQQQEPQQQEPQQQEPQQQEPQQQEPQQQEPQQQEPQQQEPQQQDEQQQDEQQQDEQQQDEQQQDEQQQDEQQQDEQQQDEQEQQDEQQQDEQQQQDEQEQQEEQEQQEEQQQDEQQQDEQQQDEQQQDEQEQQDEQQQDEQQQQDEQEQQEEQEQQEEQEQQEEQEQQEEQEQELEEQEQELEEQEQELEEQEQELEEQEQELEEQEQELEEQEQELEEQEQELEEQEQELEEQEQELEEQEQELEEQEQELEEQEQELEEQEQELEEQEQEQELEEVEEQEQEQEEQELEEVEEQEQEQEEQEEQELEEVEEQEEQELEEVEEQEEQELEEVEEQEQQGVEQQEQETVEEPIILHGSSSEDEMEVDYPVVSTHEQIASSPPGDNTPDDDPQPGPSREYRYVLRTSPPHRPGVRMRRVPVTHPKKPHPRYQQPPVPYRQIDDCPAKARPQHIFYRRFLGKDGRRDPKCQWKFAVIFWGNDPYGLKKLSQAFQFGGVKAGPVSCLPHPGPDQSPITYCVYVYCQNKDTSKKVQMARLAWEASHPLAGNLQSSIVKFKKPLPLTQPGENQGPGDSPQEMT
T cell modulator: modulators of CD8 T cell-vesicle binding, primary screen, mouse 2C CD8+ T cells, flow cytometry; 2C CD8+ T cell-vesicle binding; active compounds read low; response (vesicle binding), % at 7 µM; hit rate 0.068% among 330,000;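 active = response, share of CD8 T cells binding vesicles, and their 90th percentile fluorescence all below set limits, cut at about 80% in these data, passing the limit was not always enough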;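 also: values below 100% mean blocked vesicle binding to the CD8+ T cells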
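System: murine 2C transgenic CD8+ T lymphocytes; also added: QL9-loaded Drosophila micro-vesicles; times: binding 1.5 h at 37 °C; measured by: flow cytometry, PE anti-B7-1 (FL2) versus Alexa647 anti-CD8 (FL8), PFA-fixed; control set: Peptide-free naked vesicles (low) and QL9 vesicles with 0.7% DMSO vehicle (high)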
HDAC3 inhib: HDAC3 deacetylase inhibitors, primary screen, biochemical, fluorescence, cell-free homogeneous. recombinant HDAC3, fluorogenic peptide/trypsin coupled. inhibition, % at 8.3 µM. hit rate 0.15% among 320,000; in the data active = inhibition above about 26%, passing the limit was not always enough
Arrestin-AP2 inh: inhibitors of beta-arrestin/AP2 binding, primary screen, biochemical, GPCR trafficking, flow cytometry; hit rate 0.31% among 340,000; inhibition, % at 10 µM; FITC-arrestin peptide / GST-AP2 beads; AP2 beta2 appendage carries R879A mutation;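 active = inhibition above a set limit, near 3 SD of compounds lacking own fluorescence, cut at about 54% in these data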;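 also: plate controls were DMSO wells for no effect and 5 µM unlabelled arrestin peptide for full effect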
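test system = AP2 appendage R879A on GSH beads | buffer or medium = PBS plus Tween 20 (0.05%) and BSA (0.1%) | incubation = 12 min plus 1 h, RT | detection = bead flow cytometry, FITC channel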
* hit, by the source's call; i = inactive; ? = inconclusive; · = no result given; + = active, no number; ! = a repeat was not active.

SMILES	JMJD2C inh	DSG3 Ab inh	LANA-H2B inh	T cell modulator	HDAC3 inhib	Arrestin-AP2 inh
O=c1ccc2cc3c([nH]c4ccc(Br)cc43)oc-2c1O	31	70	-1	535	38*	72*
O=C(NNC(=O)C1CCN(S(=O)(=O)c2ccccc2)CC1)c1ccccc1O	94*	98	6	293	-7	42
CCN1CCN(C(=O)c2cc(=O)c3cc(C)ccc3o2)CC1	-2	106	2	430	1	5
COc1ccc(C(=O)Nc2ccc3c(c2)n(C)c(=O)n3C)cc1OC	0	96	1	329	6	46
CC(=O)c1c(OC(=O)c2ccc(C)cc2)c2ccccc2n1C	1	121	-4	503	11	20
O=C(c1cccc(C(F)(F)F)c1)c1c[nH]c(C(=O)NCC2CCCO2)c1 (stereo not drawn)	1	·	+	136	7	20
CC(C)CC(=O)c1c[nH]c(C(=O)N2CCN(Cc3ccccc3)CC2)c1	-6	·	+	134	1	7
COc1ccccc1N1C(=O)[C@@H]2C(C(=O)CN3C(=O)c4ccccc4C3=O)=NN[C@@H]2C1=O	-15	109	32*	309	1	-3
Cc1cccc2cc(COC(=O)C3CCCO3)c(=O)[nH]c12 (stereo not drawn)	3	99	-1	198	-1	-1
Cc1onc(-c2c(F)cccc2Cl)c1C(=O)N1CCc2ccccc21	-3	96	66*	248	5	0
CN(C(=O)c1ccccc1C(=O)OCC(=O)c1ccccc1)c1ccccc1	·	94	30*	297	3	-6
Cc1ccc(NC(=S)N2CCCC(CO)C2)c(C)c1 (stereo not drawn)	5	85	30*	174	-5	6
CCOC(=O)C1=CC[C@]2(C)c3c(c4ccccc4n3C)C(=O)C1N2C	-6	106	3	417	-1	8
O=C1C(Cl)=C(N2CCC(C(=O)O)CC2)C(=O)c2ccccc21	6	92	0	195	·	27
Cc1c(N)cccc1N	7	100	123*	401	13	15
O=C(NCCc1ccccc1)c1cc2sccc2n1Cc1ccccc1	22	·	5	184	10	3
COCCCn1c(SCC(=O)Nc2ccc(NC(=O)c3ccco3)c(OC)c2)nc2ccccc2c1=O	9	101	28*	499	3	23
NC(=O)COc1ccc(C2c3c(oc4ccccc4c3=O)C(=O)N2CC2CCCO2)cc1 (stereo not drawn)	0	96	197*	517	-1	-3
O=c1c2ccccc2on1-c1ccccc1	·	102	·	·	·	·
CN(Cc1ccc(C(C)(C)C)cc1)C(=O)c1ccc2c(c1)OCO2	·	114	·	·	·	12
O=C(NCc1ccccc1)C1CCN(S(=O)(=O)c2cccc3cccnc23)CC1	·	90*	·	398	·	12
O=c1c2ccccc2sn1-c1nccs1	-6	28*	·	·	·	48
Cn1cnnc1SCc1ccc(C(=O)N/N=C(\CCC(=O)O)c2ccc(C(C)(C)C)cc2)cc1	3	121	+	294	-2	-3
COc1ccc(C(=O)CCN2CCCCCC2)cc1	10	103	12*	300	-5	-2
CC(=O)Nc1ccc(C(=O)CSc2nccc(=O)[nH]2)cc1	3	101	-1	111	62*	6
SMILES	JMJD2C inh	DSG3 Ab inh	LANA-H2B inh	T cell modulator	HDAC3 inhib	Arrestin-AP2 inh
Cc1ccccc1C(=O)c1cccn1CC(=O)NCc1cccc(Cl)c1	4	·	-1	235	6	-4
Cc1cc(Cl)ccc1OCCCC(=O)NO	-29	105	4	217	77*	-2
CCOc1ccc(OCCC(=O)OCC(=O)Nc2ccc(Cl)cn2)cc1	5	96	0	451	1	11
O=C(CCc1ccc(S(=O)(=O)NCCc2ccccc2)cc1)NCc1ccc2c(c1)OCO2	2	104	-4	483	-6	-5
Cc1ccc(C)c(S(=O)(=O)N(C)c2ccc(OC(=O)C3CCN(C(=O)Nc4ccccc4)CC3)cc2)c1	·	98	·	·	·	-9
O=C(NCCOc1cccnc1)C1CCC(=O)N(Cc2ccccc2F)C1 (stereo not drawn)	2	115	2	532	8	5
CCOC(=O)C1CCCN(CCC(=O)Nc2cc(OC)ccc2OC)C1 (stereo not drawn)	-24	112	-3	231	-1	0
Cc1ccccc1-n1nc2c(c1NC(=O)c1ccc(Br)o1)CSC2	3	87*	-2	728	?	9
CCc1ccc(N2CC(C)Cn3c2nc2c3c(=O)[nH]c(=O)n2C)cc1 (stereo not drawn)	-7	96	2	444	2	8
Oc1ccc(/C=N/Nc2nc(-c3cccnc3)nc3ccccc23)c(O)c1	4	78*	4	326	4	8
CCOc1ccc(/C=N/NC(=O)c2nnn(-c3nonc3N)c2COc2ccc(F)cc2)cc1	32	·	2	541	-54	37
COc1ccccc1N=Cc1c(C)c(C#N)c2[nH]c3ccccc3n2c1=O	58*	·	3	273	1	-15
CCCCNC(=O)Nc1nc2ccc(CC)cc2s1	-10	107*	0	274	3	0
CC1CC(C)CN(c2nc3c(c(=O)n(C)c(=O)n3C)n2CCSc2ncccn2)C1 (stereo not drawn)	7	100	22*	705	-12	1
CC1CCCN(CCOc2ccc3ccccc3c2Br)C1 (stereo not drawn)	9	104	-3	391	0	4
Clc1ccccc1CSc1cnnc2ccccc12	·	113	·	·	·	1
CCN(CC)C(=O)Cn1cc(C(=O)C(=O)N2CCN(c3ccccc3)CC2)c2ccccc21	-9	100	0	273	-5	-12
COc1ccc(S(=O)(=O)N2CCC(C(=O)NCCC(=O)NC3CC3)CC2)cc1	?	95	-1	174	1	11
